In PubChem BioAssay AID485279 (Sanford-Burnham Center for Chemical Genomics, 2010):
Calls of active or inactive are those of the source.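 How the source made its calls: active means average efficacy above 50%; inactive means the rest.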

Tested on: U2OS-GPR55 ERK1/2 phosphorylation, western blot
Assay: downstream MAPK activation by GPR55 agonists – cell-based, U2OS-GPR55, western blot, mechanism study, SAR follow-up (AID 485279)
Conditions: at 1 µM, stronger effect = higher value; for stimulation: measured here: ERK stimulation vs negative control
Summary of the method: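 Material: GPR55/beta-arrestin-GFP U2OS cells | Quantity: 20 µg cytosolic lysate protein per blot lane | Measured by: Two-colour fluorescent western blot of cytosolic lysates | Times: 48 h serum starvation, then 10 min compound exposure at room temperature | Controls: LPI 10 µM reference agonist | Dosing: Single compound dose, 1 µM final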

| Compound | efficacy | stimulation [%] |
| --- | --- | --- |
| COc1ccc2cc(C)c3nnc(SCC(=O)Nc4nc(-c5ccc(F)cc5)cs4)n3c2c1 | 133% | 168 |
| COc1ccc(-c2csc(NC(=O)CSc3nnc4c(C)cc5ccccc5n34)n2)cc1 | 79.7% | 133 |
| Cc1occc1C(=O)Nc1ccc(OCc2ccccc2)cc1 | 69% | 127 |
| CN(C)S(=O)(=O)c1ccc(N2CCCC2)c(C(=O)N2CCN(c3ccc([N+](=O)[O-])cc3)CC2)c1 | 63.1% | 141 |
| CCCN(CCC)Cc1c(C(=O)NN=Cc2c[nH]c3ccccc23)nnn1-c1nonc1N | -65.3% (inactive) | 77.7 |
| COc1ccccc1/C=C/C(=O)NC(=S)Nc1ccc(S(=O)(=O)N(C)c2ccccc2)cc1 | 259% | 201 |
| Cc1cccc(N2CCN(C(=O)c3cc(S(=O)(=O)N(C)C)ccc3N3CCCC3)CC2)c1C | 128% | 149 |
| CC(C)Oc1ccc(S(=O)(=O)N2CCOCC2)cc1NC(=O)c1ccc(N2CCCC2=O)cc1 | 103% | 143 |
| COc1ccc(S(=O)(=O)N2CCOCC2)cc1NC(=O)c1cc2c(s1)CCCC2 | 95.6% | 135 |
